In ChEMBL document CHEMBL2440017, “Discovery of a potent, selective, and orally bioavailable histamine H3 receptor antagonist SAR110068 for the treatment of sleep-wake disorders” (Bioorg Med Chem Lett, 2013):
pKi: −log10 of the molar value.

Columns and labels:
[1] = tested on: Mus musculus; experiment: Autonomic toxicity in mouse at 10 to 30 mg/kg, po; format: organism-based; parameters: dose 10-30 mg/kg, route oral; conditions: in vivo
Outline: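 Acute oral behavioural safety evaluation in grouped mice at 0, 10 and 30 mg/kg p.o. Animals scored for behavioural, neurologic and autonomic signs.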

[2] = tested on: Mus musculus; experiment: Neurologic toxicity in mouse at 10 to 30 mg/kg, po; format: organism-based; parameters: dose 10-30 mg/kg, route oral; conditions: in vivo
Outline: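 Acute oral behavioral safety evaluation in mice. Oral doses were 0, 10 and 30 mg/kg. Behavioral, neurologic and autonomic signs were scored.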

[3] = tested on: Salmonella typhimurium; experiment: Genotoxicity in Salmonella typhimurium at 3 to 1000 ug/ml by Ames 2 test in presence of human liver microsomes; format: toxicity, organism-based; conditions: salmonella enterica subsp. enterica serovar typhimurium
Outline: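 Ames II and micronucleus tests, Ames over 3–1000 µg/mL and MNT over 5–950 µg/mL. Each run with and without metabolic activation by human liver microsome preparations.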

[4] = Ratio of AUC (0 to infinity) in Sprague-Dawley rat brain to AUC (0 to infinity) in Sprague-Dawley rat at 2 mg/kg, iv; format: ADME, organism-based; parameters: dose 2 mg/kg, route intravenous; conditions: read-out: Ratio AUC
Outline: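 Male Sprague–Dawley rats received 2 mg/kg i.v. (0.5 mg/mL in saline) or 10 mg/kg p.o. (1.0 mg/mL in 0.5% MC/0.2% Tween80). Plasma and brain AUC0-inf were measured, and the B/P ratio was calculated from i.v. AUC0-inf.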

[5] = Elimination half life in Sprague-Dawley rat plasma at 2 mg/kg, iv; format: ADME, organism-based; parameters: dose 2 mg/kg, route intravenous; conditions: read-out: beta t1/2 (converted)
Outline: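 Male OF1 mice or male Sprague-Dawley rats, single 2 mg/kg i.v. dose. Mouse vehicle 50% 1-methyl-2-pyrrolidinone in saline at 1.0 mg/mL; rat vehicle saline at 0.5 mg/mL. Plasma and brain levels followed over time; AUC0-inf, t1/2 and clearance derived from exposure. Brain/plasma ratio uses i.v. AUC0-inf.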

[6] = target: CYP3A4 (Homo sapiens, UniProt P08684); experiment: Inhibition of CYP3A4 (unknown origin) at 5 uM; format: ADME
[7] = Metabolic stability in dog microsomes; format: ADME, Canis lupus familiaris, Microsome
Outline: (§1)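 Percentage biotransformation measured in vitro in liver microsomes of each species.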

[8] = Metabolic stability in rat microsomes; format: ADME, Microsome; outline: as §1
[9] = Metabolic stability in guinea pig plasma; format: ADME, cell-free, Cavia porcellus
Outline: (§2)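 Compound stability measured in plasma of each species in vitro.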

[10] = tested on: Plasma; experiment: Metabolic stability in rat plasma; format: ADME, cell-free; outline: as §2
[11] = Drug degradation in aqueous solution at pH 1.0 to 7.4 after 48 hrs at room temperature; format: physicochemical; conditions: read-out: Drug degradation
Outline: (§3)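 Compound kept 48 h at room temperature in water, aqueous solutions of pH 1.0–7.4, DMSO, or GI-tract simulation medium. Percent degradation measured.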

[12] = Drug degradation in DMSO after 48 hrs at room temperature; format: physicochemical; conditions: read-out: Drug degradation; outline: as §3
[13] = target: Histamine receptor H3 (Macaca mulatta, UniProt Q865E1); experiment: Displacement of [3H]N-alpha-methylhistamine from rhesus monkey histamine H3 receptor expressed in CHO cells; format: cell-based
Outline: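 Membranes from CHO cells stably expressing rhesus monkey H3 receptor. Competition binding against [3H]N-α-methylhistamine; Ki values are means of three or more determinations.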

CYP3A4, sequence (P08684 whole entry): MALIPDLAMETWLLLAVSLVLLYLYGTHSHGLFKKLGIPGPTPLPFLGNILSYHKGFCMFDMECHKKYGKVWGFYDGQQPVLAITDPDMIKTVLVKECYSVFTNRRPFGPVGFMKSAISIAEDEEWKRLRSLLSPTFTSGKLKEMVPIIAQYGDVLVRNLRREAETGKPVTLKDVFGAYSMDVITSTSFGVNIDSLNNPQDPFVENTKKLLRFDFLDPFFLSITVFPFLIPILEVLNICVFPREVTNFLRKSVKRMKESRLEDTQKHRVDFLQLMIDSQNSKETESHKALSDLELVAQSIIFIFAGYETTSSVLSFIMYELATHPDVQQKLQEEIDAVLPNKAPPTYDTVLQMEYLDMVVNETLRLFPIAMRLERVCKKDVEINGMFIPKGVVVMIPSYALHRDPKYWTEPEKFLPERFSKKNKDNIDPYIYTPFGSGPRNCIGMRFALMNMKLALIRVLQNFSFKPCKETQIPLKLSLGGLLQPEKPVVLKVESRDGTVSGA
Histamine receptor H3, sequence (Q865E1 whole entry): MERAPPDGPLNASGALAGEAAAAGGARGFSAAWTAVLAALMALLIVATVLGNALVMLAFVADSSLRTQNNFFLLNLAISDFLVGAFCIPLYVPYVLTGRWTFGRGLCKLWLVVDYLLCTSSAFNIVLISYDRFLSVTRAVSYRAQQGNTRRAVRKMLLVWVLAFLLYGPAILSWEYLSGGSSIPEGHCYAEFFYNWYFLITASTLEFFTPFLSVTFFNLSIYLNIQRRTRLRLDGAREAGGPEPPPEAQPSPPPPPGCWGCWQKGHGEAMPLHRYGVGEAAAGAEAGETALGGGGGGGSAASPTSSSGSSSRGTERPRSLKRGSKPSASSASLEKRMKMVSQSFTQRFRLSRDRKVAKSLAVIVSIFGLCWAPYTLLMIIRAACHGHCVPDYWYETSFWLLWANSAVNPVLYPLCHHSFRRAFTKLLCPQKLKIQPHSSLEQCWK

Kp [4]: 0.33 | half-life [5]: 4.3 h | inhibition at 5 µM [6]: 61% | Stability [7]: Stable | Stability [8]: Stable | Stability [9]: Stable | Stability [10]: Stable | degraded at 48 h [11]: < 2% | degraded at 48 h [12]: < 2% | pKi [13]: 9.01
SMILES: Cc1cc(N2CC[C@H](N3CCC[C@@H]3C)C2)ccc1NC(=O)C1CCOCC1
Activity [1]: Non-toxic | Activity [2]: Non-toxic | Activity [3]: Non-toxic
